Compounds with a hit are over-represented: about 1.7% of the library has one in this group of screens.
CAL PDZ FP-1: inhibitors of human CAL PDZ peptide binding. Q9HD26. purified CAL PDZ, TMR-peptide fluorescence polarization, 1 h. inhibition, % at 24.9 µM. hit rate 0.92% among 300,000;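 active = mean inhibition of at least 30% with at least half of replicates also reaching 30%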;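 note: 0% = DMSO neutral control and 100% = excess unlabeled competitor peptide PRC23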
Rce1 inhib: yeast Ras-converting enzyme inhibition; Q03530; yeast membranes, quenched prenylated peptide cleavage fluorescence; calls only; hit rate 0.27% among 290,000; AID 2563;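 active = fall in fluorescence gain of 50% or more versus controls, with final raw signal at or below 3038400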;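 note: plate controls were neutral control wells for no effect and wells lacking membranes for full effect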
Target sequence (Q03530 whole entry, looked up): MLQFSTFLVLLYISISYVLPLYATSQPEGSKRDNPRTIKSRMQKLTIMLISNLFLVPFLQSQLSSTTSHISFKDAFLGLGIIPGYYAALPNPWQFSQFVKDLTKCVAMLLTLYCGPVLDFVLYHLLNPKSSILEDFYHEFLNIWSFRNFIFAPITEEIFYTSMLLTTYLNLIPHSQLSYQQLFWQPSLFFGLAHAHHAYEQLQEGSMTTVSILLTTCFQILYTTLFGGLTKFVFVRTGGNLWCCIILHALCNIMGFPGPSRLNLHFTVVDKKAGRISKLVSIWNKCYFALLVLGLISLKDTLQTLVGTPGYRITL
ARNT-TACC3 inh: ARNT/TACC3 interaction disruption; AlphaScreen His-ARNT PAS-B/GST-TACC3 binding, luminescence; TACC3 fragment carries E629A point mutation; hit rate 0.66% among 390,000; inhibition, % at 9.99 µM;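 active = mean inhibition of replicates at least 50% and at least half of replicates each reaching 50%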;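 note: 0% = complete ARNT plus TACC3 wells and 100% = ARNT alone without TACC3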
AI-2 QS mod: Vibrio harveyi AI-2 quorum sensing modulation. Vibrio harveyi JMH597 AI-2 luminescence/OD600 ratio, 9 h; hits give low values; strain lacks LuxN and CqsS sensors; 0 = neutral-control median. activity change, % at 7.5 µM. hit rate 0.4% among 300,000; in the data active = activity change below about -75%, passing the limit was not always enough;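 note: luminescence divided by OD600 gain over 9 h not by final OD600 alone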
CAL PDZ FP-2: inhibitors of human CAL PDZ peptide binding. Q9HD26. purified CAL PDZ, TMR-peptide fluorescence polarization, 1 h. inhibition, % at 20 µM. hit rate 0.02% among 330,000. AID 504414;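 active = highest replicate inhibition of at least 40%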;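 note: plate controls were DMSO neutral control wells for no effect and unlabeled competitor peptide control wells for full effect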
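Material: tagged CAL PDZ protein CerCALP, purified; buffer or medium: sodium phosphate/NaCl buffer pH 7.4 with TCEP, IgG, Thesit; also added: fluorescent TMR peptide probe; schedule: 1 h incubation at room temperature before polarization reading; technique: fluorescence polarization from S- and P-plane intensities, G-factor corrected; control set: unlabelled peptide and DMSO controls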
An asterisk follows results filed as active; i = inactive; / = not tested or not shown; + = active, no number.

SMILES	CAL PDZ FP-1	Rce1 inhib	ARNT-TACC3 inh	AI-2 QS mod	CAL PDZ FP-2
COC1=C(Br)C(=O)c2ncccc2C1=O	-4	/	47*	/	0
CCC(Sc1nc2cc(OC)c(OC)cc2c(=O)n1Cc1ccco1)C(=O)NCCOC (centres undefined)	-2	i	-1	8	-1
CC[C@@H]1CCCCc2ccccc2[C@H](C(=O)C[C@H](O)CC(C)=O)OC1=O	54*	/	0	/	-1
O=C(CN1C(=O)c2cccc3cccc1c23)Nc1ccc(S(=O)(=O)N2CCOCC2)cc1	/	i	-9	-96*	-3
O=C(Nc1cc(S(=O)(=O)N2CCOCC2)ccc1N1CCCC1)c1cnccn1	-1	+	-2	-1	-2
COc1cccc(-n2c(Cc3cc(=O)[nH]c(=O)[nH]3)nnc2SCC(=O)N2CCC(C)CC2)c1	50*	i	-2	9	0
O=C(O)COc1ccccc1/C=C1\SC(=S)N(/N=C/c2ccccc2O)C1=O	-2	i	70*	18	-2
O=C(Cc1ccc(Cl)cc1)NNC(=O)Nc1cccc2ccccc12	-2	i	-2	18	1
S=c1[nH]cc(-c2ccc(Cl)cc2)n1Cc1ccccc1	-1	i	-3	8	0
CCc1ccc(NC(=O)CSc2ccc(-c3ccccn3)nn2)cc1	-3	i	51*	12	-3
O=C1C(SCCO)=C(SCCO)C(=O)c2ccccc21	-7	/	25	/	11
CN1CCN(C(=O)C2CCN(S(=O)(=O)c3cnc[nH]3)CC2)CC1	-1	i	-3	17	-1
c1ccc2c(NC3=NCCCCS3)cccc2c1	34*	i	4	9	/
CCN(C(=O)Cn1nnc(-c2ccccc2)n1)C1CCS(=O)(=O)C1 (centres undefined)	5	i	-1	13	0
CCOc1ccccc1C(O)C1=CC(=O)c2ccccc2C1=O (centres undefined)	1	/	3	/	0
O=C(N/N=C/c1cc([N+](=O)[O-])ccc1O)C1CCCCC1	-1	i	67*	-6	-1
c1cncc(-c2nc3cc4ccccc4cc3[nH]2)c1	-8	i	1	-8	-5
O=C1CCn2c1c(O)c1ccccc1c2=O	-6	/	52*	/	-1
CCCCC1OC23CCCCC2C(C#N)(C(=N)O3)C1(C#N)C#N (centres undefined)	4	i	10	32	1
CCOC(=O)c1cc([N+](=O)[O-])sc1N	62*	i	-1	11	-1
O=C(Nc1cc2c(cc1Br)OCCO2)c1ccc(=O)[nH]c1	-3	/	-4	/	-2
CO[C@@H]1CN(C)C(=O)c2cc(NC(C)=O)ccc2OC[C@@H](C)N(Cc2ccccc2C(=O)O)C[C@H]1C	/	/	-3	/	/
CCOC(=O)C1CCCN(C(=O)CCn2nnnc2CN2CCOCC2)C1 (centres undefined)	1	+	-6	32	-2
O=C(CCCn1cnc([N+](=O)[O-])n1)Nc1cc(Cl)ccc1O	0	i	-5	15	-1
C[C@H](CO)N1C[C@H](C)[C@@H](CN(C)Cc2ccccc2)Oc2ccc(NC(=O)CCC(F)(F)F)cc2CC1=O	/	/	-13	/	/
SMILES	CAL PDZ FP-1	Rce1 inhib	ARNT-TACC3 inh	AI-2 QS mod	CAL PDZ FP-2
CCN1CCN(CC(O)COc2ccc3c(C)cc(=O)oc3c2)CC1 (centres undefined)	2	+	3	9	-2
CCN(C(=O)CCCC(=O)N(CC)c1ccccc1)c1ccccc1	63*	i	-4	-5	-1
O=C1CSC(c2cn(-c3ccccc3)nc2-c2cc3ccccc3o2)N1Cc1ccccc1 (centres undefined)	-1	i	0	2	0
O=C(CCSc1ccc(Cl)cc1)NC12CC3CC(CC(C3)C1)C2	0	+	2	32	-1
CCOC(=O)C[n+]1ccc2c([nH]c3ccccc32)c1C	-1	+	-3	19	-1
O=C(Nc1nnc(-c2ccco2)o1)c1ccc(N2C(=O)CCC2=O)cc1	4	i	58*	13	0
Nc1c(Cl)cc(C2=NCCn3nc4cc(C(F)(F)F)ccc4c32)cc1Cl	1	+	-13	15	-4
CC(=O)c1cccc(NC(=O)C(C)OC(=O)CCn2c(C)csc2=O)c1 (centres undefined)	62*	/	/	/	0
Cc1ccccc1S(=O)(=O)NCC[C@H]1CC[C@@H](NC(=O)C2CC2)[C@@H](CO)O1	/	/	2	/	/
CN(C)c1ccc(C(=S)N2CCN(c3ccccc3)CC2)cc1	50*	i	-7	13	/
Cc1c(Br)cc(C(=O)N2CCN(CCO)CC2)c(C)c1C	2	i	-6	26	/
COc1cccc(-c2cccc(-c3nc(C(=O)O)cc4c3[C@@H](CCO)N(S(=O)C(C)(C)C)C4)c2)c1 (some centres undefined)	/	/	43*	/	/
Cc1nn(-c2ccccc2)c2nc(C(Cl)(Cl)Cl)[nH]c(=O)c12	59*	i	3	13	-1
COc1cccc(S(=O)(=O)N[C@@H]2CC[C@H](CC(=O)NCc3ccncc3)O[C@H]2CO)c1	/	/	-3	/	/
Oc1ccc(N=Nc2ccccc2-c2nn[nH]n2)c(O)c1	2	i	67*	0	-1
Cc1ccc2c(c1)c1nnc(SCC(=O)Nc3cccc(Cl)c3C)nc1n2CC(=O)O	3	/	2	18	-1
COc1ccccc1N1CCN(CC(=O)Nc2cccc(F)c2)CC1	-3	i	0	35	0
Cc1cc(C)cc(-c2nnc(SCC(=O)Nc3cc(C)on3)o2)c1	-4	/	39	/	-2
O=C(NCc1ccccn1)c1cn(Cc2ccccc2)nn1	105*	i	-2	-3	/
CCOC(=O)CSc1nnc(CNC(=O)c2cccc(C)c2)n1-c1ccccc1OC	-1	i	3	21	/
O=C(NCc1ccccn1)c1cc(-c2ccccc2)on1	-1	i	-8	-25	-3
CC[C@]12C(=O)N(C)C[C@H]([C@@H]3C(=O)N(Cc4ccccc4)C(=O)[C@@H]31)N2C(=O)c1ccc(C(C)(C)C)cc1	-2	/	1	/	1
CCn1cc(S(=O)(=O)CC(=O)Nc2cccc(C)c2)c2ccccc21	/	i	-2	24	-1
CCOc1ccccc1NC(=O)C1CCCN1S(=O)(=O)c1ccccc1C(F)(F)F (centres undefined)	42*	/	0	/	0
CC(C)(C)c1csc(NC(=O)c2ccccc2O)n1	-7	i	0	4	0
O=C(Nc1ccccc1C(F)(F)F)c1cnccn1	/	i	-26	10	0
COC(=O)Cc1c(C)c2ccc(OCc3nn[nH]n3)c(C)c2oc1=O	-1	+	5	15	0
CO[C@@H]1CN(C)C(=O)c2cc(NC(C)=O)ccc2OC[C@@H](C)N(C(=O)c2cccnc2)C[C@H]1C	/	/	2	/	/
